{"data": "Measured values pooled from the literature", "target": "High affinity nerve growth factor receptor (NTRK1, Homo sapiens, UniProt P04629)", "note": "Each line is one published result; the experiments were not run side by side."}
{"SMILES": "Cc1sc(C(=O)NC2COC2)cc1-n1cc(NC(=O)Nc2c(F)cccc2Cl)cn1", "observed": "enzyme activity", "action": "inhibitor", "concentration": "10 µM", "quantity": "remaining activity", "result": "81%"}
{"SMILES": "CCCOc1ccc([C@H]2[C@H](C(=O)O)[C@@H](c3ccc4c(c3)OCO4)CN2CC(=O)Nc2c(CC)cccc2CC)cc1", "observed": "cell-free assay", "technique": "competition with immobilised ligand", "concentration": "1 µM", "quantity": "remaining binding", "result": "84%"}
{"SMILES": "CC(C)(O)[C@H]1CC[C@H](Nc2ccc3ncc(-c4cccc(C(F)(F)F)c4)n3n2)CC1", "observed": "enzyme activity", "action": "inhibitor", "concentration": "1 µM", "quantity": "remaining activity", "result": "21.9%"}
{"SMILES": "O=C(Nc1ccc2[nH]ncc2c1)c1cccc(NC(=S)Nc2ccc(F)cc2F)c1", "observed": "enzyme activity", "action": "inhibitor", "technique": "FRET", "concentration": "1 µM", "quantity": "inhibition", "result": "67.3%"}
{"SMILES": "CNC(=O)c1ccc(Nc2ncc(C(F)(F)F)c(NCc3nccnc3N(C)S(C)(=O)=O)n2)cc1", "observed": "binding", "technique": "competition with immobilised ligand", "concentration": "1 µM", "quantity": "remaining binding", "result": "13%"}
{"SMILES": "CN(C)C1CCN(CC#Cc2nn(C3CCCC3)c3nc(NCc4ccccc4)ncc23)C1 (stereo not drawn)", "observed": "enzyme activity", "action": "inhibitor", "technique": "FRET", "concentration": "1 µM", "quantity": "inhibition", "result": "17%"}
{"SMILES": "O=C1Nc2ccc(Cl)cc2C1=Cc1cc(Cl)c(O)c(Cl)c1", "observed": "cell-free assay", "concentration": "0.5 µM", "quantity": "remaining signal", "result": "87.4%"}
{"SMILES": "O=C(Nc1cccc(Cl)c1)Nc1cccc(C(=O)Nc2ccc3[nH]ncc3c2)c1", "observed": "enzyme activity", "action": "inhibitor", "technique": "FRET", "concentration": "1 µM", "quantity": "inhibition", "result": "47.4%"}
{"SMILES": "O=C(NCc1ncc(C(F)(F)F)cc1Cl)c1ccc2c(c1)C1(CCS(=O)(=O)CC1)[C@@H](C1CC1)N2S(=O)(=O)c1ccc(F)cc1", "observed": "cell-free assay", "technique": "competition with immobilised ligand", "concentration": "1 µM", "quantity": "remaining binding", "result": "75%"}
{"SMILES": "FC(F)(F)Oc1cccc(-c2cnc3ccc(-c4ccncc4)nn23)c1", "observed": "enzyme activity", "action": "inhibitor", "technique": "radiometric", "concentration": "5 µM", "quantity": "activity vs control", "result": "15%"}
{"SMILES": "O=C(Nc1cnn2ccc(N3CCC[C@@H]3c3cc(F)ccc3F)nc12)N1CC[C@H](O)C1", "observed": "enzyme activity", "action": "inhibitor", "technique": "FRET", "concentration": "1 µM", "quantity": "inhibition", "result": "100%"}
{"SMILES": "Cc1ccc(NC(=O)c2ccc(CN3CCN(C)CC3)cc2)cc1Nc1nc(-c2cccnc2)cs1", "observed": "cell-free assay", "concentration": "0.5 µM", "quantity": "remaining signal", "result": "97.1%"}
{"SMILES": "CC(=O)N1CCC(c2ccc(C(=O)NC(=N)N)cc2C(F)(F)F)CC1", "observed": "cell-free assay", "technique": "competition with immobilised ligand", "concentration": "1 µM", "quantity": "remaining binding", "result": "100%"}
{"SMILES": "Cc1[nH]c(/C=C2\\C(=O)Nc3ccc(F)cc32)c(C)c1C(=O)N[C@H]1CCN(C(=O)N(C)C)C1", "observed": "enzyme activity", "action": "inhibitor", "concentration": "1 µM", "quantity": "remaining activity", "result": "5%"}
{"SMILES": "O=C(Nc1ccc(F)cc1)Nc1cccc(C(=O)Nc2ccc3[nH]ncc3c2)c1", "observed": "enzyme activity", "action": "inhibitor", "technique": "FRET", "concentration": "1 µM", "quantity": "inhibition", "result": "63.2%"}
{"SMILES": "Cc1ccc(C(=O)Nc2ccc(CN3CCN(C)CC3)c(C(F)(F)F)c2)cc1C#Cc1cnc2cccnn12", "observed": "cell-free assay", "concentration": "23.5 nM", "quantity": "remaining signal", "result": "26%"}
{"SMILES": "O=C(Nc1cnn(-c2csc(C(=O)NC3COC3)c2)c1)Nc1ccccc1Cl", "observed": "enzyme activity", "action": "inhibitor", "concentration": "5 µM", "quantity": "remaining activity", "result": "100%"}
{"SMILES": "CNC(=O)Nc1ccc2c(c1)CC[C@@]21OC(=O)N(CC(=O)N(Cc2ccc(F)cc2)[C@@H](C)C(F)(F)F)C1=O", "observed": "cell-free assay", "technique": "competition with immobilised ligand", "concentration": "1 µM", "quantity": "remaining binding", "result": "81%"}
{"SMILES": "O=C(Nc1cccc(C(=O)Nc2ccc3[nH]ncc3c2)c1)Nc1ccccc1F", "observed": "enzyme activity", "action": "inhibitor", "technique": "FRET", "concentration": "1 µM", "quantity": "inhibition", "result": "42.7%"}
{"SMILES": "Oc1cccc(-c2nc(N3CCOCC3)c3oc4ncccc4c3n2)c1", "observed": "enzyme activity", "action": "inhibitor", "concentration": "10 µM", "quantity": "remaining activity", "result": "93%"}
{"SMILES": "CS(=O)(=O)N1CCCC(NC(=O)[C@H](CCC2CCCCC2)NC(=O)c2ccc(CNc3ncnc4c3nnn4-c3ccccc3)cc2)C1 (stereo partly drawn)", "observed": "cell-free assay", "technique": "competition with immobilised ligand", "concentration": "0.1 µM", "quantity": "remaining binding", "result": "100%"}
{"SMILES": "COc1cc(Nc2cnc(C#N)c(O[C@H](C)CN(C)C)n2)ncc1-c1cnn(C)c1", "observed": "enzyme activity", "action": "inhibitor", "technique": "radiometric", "concentration": "10 µM", "quantity": "remaining activity", "result": "28%"}
{"SMILES": "CCS(=O)(=O)c1cc2cc(C[C@](O)(CC(C)(C)c3ccc(F)cc3C(N)=O)C(F)(F)F)[nH]c2cn1", "observed": "cell-free assay", "technique": "competition with immobilised ligand", "concentration": "1 µM", "quantity": "remaining binding", "result": "82%"}
{"SMILES": "CC(C)(C)c1nc(-c2cccc(NS(=O)(=O)c3c(F)cccc3F)c2F)c(-c2ccnc(N)n2)s1", "observed": "enzyme activity", "action": "inhibitor", "technique": "radiometric", "concentration": "1 µM", "quantity": "remaining activity", "result": "78%"}
{"SMILES": "CCOCCn1cc(C(=O)Nc2ccc(-n3nc(-c4cccnc4)cc3C(F)(F)F)cn2)ccc1=O", "observed": "cell-free assay", "technique": "competition with immobilised ligand", "concentration": "1 µM", "quantity": "remaining binding", "result": "100%"}
{"SMILES": "CCN(CC)CCNC(=O)c1c(C)[nH]c(/C=C2\\C(=O)Nc3ccc(F)cc32)c1C", "observed": "enzyme activity", "action": "inhibitor", "concentration": "1 µM", "quantity": "remaining activity", "result": "2%"}
{"SMILES": "O=C(Nc1ccc(Br)cc1)Nc1cccc(C(=O)Nc2ccc3[nH]ncc3c2)c1", "observed": "enzyme activity", "action": "inhibitor", "technique": "FRET", "concentration": "1 µM", "quantity": "inhibition", "result": "50.5%"}
{"SMILES": "Nc1ncnc2occ(-c3ccc(NC(=O)Nc4cc(C(F)(F)F)ccc4F)cc3)c12", "observed": "cell-free assay", "concentration": "20 µM", "quantity": "remaining signal", "result": "0%"}
{"SMILES": "N#CCCc1ccc2c(c1)-c1[nH]c3ccc([N+](=O)[O-])cc3c1CC(=O)N2", "observed": "cell-free assay", "concentration": "0.5 µM", "quantity": "remaining signal", "result": "115%"}
{"SMILES": "O=C(Nc1cccc(F)c1)Nc1cccc(C(=O)Nc2ccc3[nH]ncc3c2)c1", "observed": "enzyme activity", "action": "inhibitor", "technique": "FRET", "concentration": "1 µM", "quantity": "inhibition", "result": "51.3%"}
